Reference: ChEMBL document CHEMBL1130190, “Thromboxane modulating agents. 3. 1H-imidazol-1-ylalkyl- and 3-pyridinylalkyl-substituted 3-[2-[(arylsulfonyl)amino]ethyl]benzenepropanoic acid derivatives as dual thromboxane synthase inhibitor/thromboxane receptor antagonists” (J Med Chem, 1997)

Tests used:
[1] = target: T1, Thromboxane A2 receptor (Rattus norvegicus) (UniProt P34978); assay: Antagonist activity against TXA2 receptor measured by inhibition of U-46,619-induced contractions of rat aorta; type: functional, tissue-based
T1 sequence (whole entry): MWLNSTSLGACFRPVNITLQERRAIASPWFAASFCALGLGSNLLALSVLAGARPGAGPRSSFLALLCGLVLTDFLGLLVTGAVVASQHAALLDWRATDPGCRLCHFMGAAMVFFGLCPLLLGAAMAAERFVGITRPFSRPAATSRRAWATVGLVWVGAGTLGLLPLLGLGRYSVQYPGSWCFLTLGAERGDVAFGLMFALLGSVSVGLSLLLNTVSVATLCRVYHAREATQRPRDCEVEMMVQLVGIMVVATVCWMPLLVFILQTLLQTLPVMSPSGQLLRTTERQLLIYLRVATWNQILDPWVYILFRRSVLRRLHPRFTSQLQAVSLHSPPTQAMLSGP
Outline: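 Spirally cut rat aortic strips held under 1 g resting tension for isometric recording in Krebs-bicarbonate at 37 °C, oxygenated, equilibrated 2 h. Primed with U46619 for 10 min, washed, and rested 1 h. Cumulative U46619 (1–100 nM) contraction curves were run before and after 15 min compound exposure (1 h for footnoted entries) at several concentrations. Antagonism was derived from the shifted curves.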

[2] = target: T2, Thromboxane-A synthase (Homo sapiens, UniProt P24557); assay: Activity against human platelet microsome Thromboxane synthase
T2 sequence (P24557 whole entry): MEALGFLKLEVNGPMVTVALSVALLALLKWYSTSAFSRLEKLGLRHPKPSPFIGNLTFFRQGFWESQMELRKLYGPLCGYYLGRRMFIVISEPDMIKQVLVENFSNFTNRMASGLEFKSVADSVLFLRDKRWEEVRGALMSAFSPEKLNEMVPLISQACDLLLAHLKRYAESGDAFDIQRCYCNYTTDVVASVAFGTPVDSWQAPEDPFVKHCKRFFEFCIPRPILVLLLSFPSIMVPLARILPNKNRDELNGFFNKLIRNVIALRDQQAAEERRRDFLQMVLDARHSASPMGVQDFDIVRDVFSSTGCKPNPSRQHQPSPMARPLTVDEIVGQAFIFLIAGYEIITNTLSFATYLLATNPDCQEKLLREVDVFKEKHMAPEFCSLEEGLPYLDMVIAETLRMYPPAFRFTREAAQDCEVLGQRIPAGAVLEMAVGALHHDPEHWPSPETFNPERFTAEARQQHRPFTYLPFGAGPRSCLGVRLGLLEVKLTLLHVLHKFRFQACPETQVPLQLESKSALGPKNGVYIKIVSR

pA2 [1]	IC50 [2] [nM]	Compound
7.69	22	CN(C)S(=O)(=O)NCCc1cc(CCC(=O)O)cc(Cc2cccnc2)c1
9.06	–	O=C(O)CCc1cc(CCNS(=O)(=O)c2ccccc2)cc(Oc2cccnc2)c1
8.54	38	O=C(O)CCc1cc(CCNS(=O)(=O)c2ccc(Cl)cc2)cc(Cn2ccnc2)c1
7.43	29	CCN(CC)S(=O)(=O)NCCc1cc(CCC(=O)O)cc(Cc2cccnc2)c1
< 6	48	O=C(O)CCc1cc(CCS(=O)(=O)c2ccccc2)cc(Cc2cccnc2)c1
10.2	–	CC(c1cccnc1)c1cc(CCNS(=O)(=O)c2ccc(Cl)cc2)cc(CCC(=O)O)c1 (configuration not stated)
7.89	18	O=C(O)CCc1cc(CCNS(=O)(=O)c2ccccc2)cc(Cn2ccnc2)c1
8.1	39	CC(C)(C)CS(=O)(=O)NCCc1cc(CCC(=O)O)cc(Cc2cccnc2)c1
8	22	O=C(O)CCc1cc(CCNS(=O)(=O)N2CCCC2)cc(Cc2cccnc2)c1
10	–	C=C(c1cccnc1)c1cc(CCNS(=O)(=O)c2ccc(Cl)cc2)cc(CCC(=O)O)c1
7.09	–	O=C(O)COc1ccc(CCNS(=O)(=O)c2ccccc2)cc1
8.8	45	O=C(O)CCc1cc(CCNS(=O)(=O)c2ccccc2)cc(Cc2cccnc2)c1
8.98	37	Cc1ccc(S(=O)(=O)NCCc2cc(CCC(=O)O)cc(Cc3cccnc3)c2)cc1
7.96	22	O=C(O)CCc1cc(CCNC(=O)c2ccccc2)cc(Cc2cccnc2)c1
8.32	38	O=C(O)CCc1cc(CCNS(=O)(=O)Nc2ccc(Cl)cc2)cc(Cc2cccnc2)c1
9.39	–	O=C(O)CCc1cc(CCNS(=O)(=O)c2ccc(Cl)cc2)cc(Cc2cccnc2)c1
8.71	–	O=C(O)CCc1cccc(CCNS(=O)(=O)c2ccc(Cl)cc2)c1
9.16	–	Cc1c(Cc2cccnc2)c2cc(CCC(=O)O)ccc2n1CCNS(=O)(=O)c1ccc(F)cc1
7.8	27	O=C(O)CCc1cc(CCCS(=O)(=O)c2ccccc2)cc(Cc2cccnc2)c1
7.81	43	O=C(O)CCc1cc(CCNS(=O)(=O)N2CCCCC2)cc(Cc2cccnc2)c1
9.07	–	CC(O)(c1cccnc1)c1cc(CCNS(=O)(=O)c2ccc(Cl)cc2)cc(CCC(=O)O)c1 (configuration not stated)
9.4	–	O=C(O)CCc1cc(CCNS(=O)(=O)c2ccc(Cl)cc2)cc(Oc2cccnc2)c1
8.2	–	O=C(O)CCn1cc(Cn2ccnc2)c2cc(NS(=O)(=O)c3ccc(F)cc3)ccc21
6.78	54	CN(CCc1cc(CCC(=O)O)cc(Cc2cccnc2)c1)S(=O)(=O)c1ccc(Cl)cc1
9.44	–	O=C(O)CCc1cc(CCNS(=O)(=O)c2ccc(Br)cc2)cc(Cc2cccnc2)c1
7.71	29	CCCS(=O)(=O)NCCc1cc(CCC(=O)O)cc(Cc2cccnc2)c1
8.85	–	O=C(O)CCn1cc(Cc2cccnc2)c2cc(NS(=O)(=O)c3ccc(F)cc3)ccc21
7.81	43	O=C(O)CCc1cc(CCNS(=O)(=O)C2CCCCC2)cc(Cc2cccnc2)c1
8.8	–	Cc1c(Cn2ccnc2)c2cc(CCC(=O)O)ccc2n1CCNS(=O)(=O)c1ccc(F)cc1
8.9	20	O=C(O)CCc1cc(CCNS(=O)(=O)c2ccc(F)cc2)cc(Cc2cccnc2)c1
